Assay results published in ChEMBL document CHEMBL4014335, “Activation of Phenyl 4-(2-Oxo-3-alkylimidazolidin-1-yl)benzenesulfonates Prodrugs by CYP1A1 as New Antimitotics Targeting Breast Cancer Cells” (J Med Chem, 2017).
Active and inactive are the calls of the source. The calls are words filed in the database; no cut-off is given here.

Tests used:
[1] = test system: MCF7; assay: Cell cycle arrest in human MCF7 cells assessed as accumulation at S phase at 8 nM after 24 hrs by DAPI-staining based FACS analysis (reference value: 10.6%); type: functional
[2] = test system: MDA-MB-468; assay: Cell cycle arrest in human MDA-MB-468 cells assessed as accumulation at G2/M phase at 8 nM after 24 hrs by DAPI-staining based FACS analysis (reference value: 19.5%); type: functional
[3] = test system: MCF7; assay: Cell cycle arrest in human MCF7 cells assessed as accumulation at G0/G1 phase at 8 nM after 24 hrs by DAPI-staining based FACS analysis (reference value: 65.5%); type: functional
[4] = Stability in human liver microsomes assessed as compound remaining after 60 mins by HPLC-MS analysis
[5] = test system: MDA-MB-468; assay: Cell cycle arrest in human MDA-MB-468 cells assessed as accumulation at G0/G1 phase at 50 nM after 24 hrs by DAPI-staining based FACS analysis (reference value: 63.3%); type: functional
[6] = test system: MDA-MB-468; assay: Cytotoxicity against human MDA-MB-468 cells after 72 hrs in presence of CYP inhibitor mefipristone by SRB assay; type: functional, cell-based
Outline: (§1)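 MDA-MB-468 cells co-incubated for 72 h with drug plus a subtoxic concentration of a CYP inhibitor. Viability read by SRB assay: TCA fixation, sulforhodamine B staining, absorbance at 530-565 nm.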

[7] = target: T1, Cytochrome P450 1A1 (Homo sapiens, UniProt P04798); assay: Prodrug activation assessed as human supersomes CYP1A1-mediated 3,4,5-trimethoxyphenyl 4-(2-oxoimidazolidin-1-yl)benzenesulfonate formation after 4 hrs by HPLC-MS analysis; type: ADME; conditions: recombinant enzyme
T1 sequence (P04798 whole entry): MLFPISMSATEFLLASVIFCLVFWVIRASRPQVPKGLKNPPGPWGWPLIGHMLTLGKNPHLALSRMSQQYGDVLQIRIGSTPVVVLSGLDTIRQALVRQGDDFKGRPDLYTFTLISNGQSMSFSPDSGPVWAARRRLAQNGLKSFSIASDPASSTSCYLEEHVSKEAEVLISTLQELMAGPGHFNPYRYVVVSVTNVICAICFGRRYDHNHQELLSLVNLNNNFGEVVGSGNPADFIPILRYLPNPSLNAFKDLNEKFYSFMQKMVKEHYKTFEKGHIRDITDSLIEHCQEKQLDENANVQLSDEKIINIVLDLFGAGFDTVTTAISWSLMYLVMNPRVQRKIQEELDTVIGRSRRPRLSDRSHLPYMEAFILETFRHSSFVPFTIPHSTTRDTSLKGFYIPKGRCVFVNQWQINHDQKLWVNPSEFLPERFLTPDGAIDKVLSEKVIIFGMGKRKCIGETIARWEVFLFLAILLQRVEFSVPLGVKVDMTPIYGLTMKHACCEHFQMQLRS

[8] = target: T2, Cytochrome P450 1A2 (Homo sapiens, UniProt P05177); assay: Prodrug activation assessed as human supersomes CYP1A2-mediated 3,4,5-trimethoxyphenyl 4-(2-oxoimidazolidin-1-yl)benzenesulfonate formation after 4 hrs by HPLC-MS analysis; type: ADME; conditions: recombinant enzyme
T2 sequence (P05177 whole entry): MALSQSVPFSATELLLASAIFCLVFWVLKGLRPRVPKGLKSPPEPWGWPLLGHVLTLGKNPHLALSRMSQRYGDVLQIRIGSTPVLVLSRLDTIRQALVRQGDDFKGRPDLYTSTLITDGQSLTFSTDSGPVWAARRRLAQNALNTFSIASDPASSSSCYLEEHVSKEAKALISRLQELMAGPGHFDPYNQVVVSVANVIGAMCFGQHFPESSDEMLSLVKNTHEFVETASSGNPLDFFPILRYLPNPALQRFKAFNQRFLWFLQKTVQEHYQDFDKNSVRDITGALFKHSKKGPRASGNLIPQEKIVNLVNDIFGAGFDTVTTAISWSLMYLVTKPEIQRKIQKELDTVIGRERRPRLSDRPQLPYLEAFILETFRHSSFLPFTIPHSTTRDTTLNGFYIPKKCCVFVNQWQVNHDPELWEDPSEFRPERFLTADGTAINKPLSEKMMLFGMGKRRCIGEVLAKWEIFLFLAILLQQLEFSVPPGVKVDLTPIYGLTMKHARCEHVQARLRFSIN

[9] = test system: MDA-MB-231; assay: Antiproliferative activity against ER/PR/HER2 deficient human MDA-MB-231 cells after 72 hrs in presence of phenol red by SRB assay; type: functional, cell-based
Outline: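 SRB antiproliferative assay (modified NCI protocol). Cells seeded per well (SK-BR-3, MDA-MB-231, T47D, HT-1080, HT-1080 CYP1A1 and empty-vector: 3.0 x 10^3; MDA-MB-468: 5.0 x 10^3; MCF7: 7.5 x 10^3), preincubated 24 h. DMSO-solubilized drug added at 0.75 to 1.0 x 10^5 nM, then 72 h. Fixed with cold 10% TCA, stained with 0.1% sulforhodamine B, absorbance read at 530-565 nm. At least two experiments, triplicate cultures.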

[10] = species: Homo sapiens; assay: Destabilization of microtubule network in human MCF7 cells at 50 nM after 24 hrs by fluorescence microscopic analysis; type: cell-based
[11] = test system: MDA-MB-468; assay: Cytotoxicity against human MDA-MB-468 cells after 72 hrs in presence of CYP inhibitor curcumin by SRB assay; type: functional, cell-based; outline: as §1
[12] = test system: MCF7; assay: Cell cycle arrest in human MCF7 cells assessed as accumulation at subG1 phase at 50 nM after 24 hrs by DAPI-staining based FACS analysis (reference value: 1.4%); type: functional
[13] = test system: MDA-MB-468; assay: Cytotoxicity against human MDA-MB-468 cells after 72 hrs in presence of CYP1A1 inhibitor capsaicin by SRB assay; type: functional, cell-based; outline: as §1
[14] = test system: MDA-MB-231; assay: Cell cycle arrest in human MDA-MB-231 cells assessed as accumulation at G2/M phase at 50 nM after 24 hrs by DAPI-staining based FACS analysis (reference value: 15.5%); type: functional
[15] = target: T3, Cytochrome P450 1B1 (Homo sapiens, UniProt Q16678); assay: Prodrug activation assessed as human supersomes CYP1B1-mediated 3,4,5-trimethoxyphenyl 4-(2-oxoimidazolidin-1-yl)benzenesulfonate formation after 4 hrs by HPLC-MS analysis; type: ADME; conditions: recombinant enzyme
T3 sequence (Q16678 whole entry): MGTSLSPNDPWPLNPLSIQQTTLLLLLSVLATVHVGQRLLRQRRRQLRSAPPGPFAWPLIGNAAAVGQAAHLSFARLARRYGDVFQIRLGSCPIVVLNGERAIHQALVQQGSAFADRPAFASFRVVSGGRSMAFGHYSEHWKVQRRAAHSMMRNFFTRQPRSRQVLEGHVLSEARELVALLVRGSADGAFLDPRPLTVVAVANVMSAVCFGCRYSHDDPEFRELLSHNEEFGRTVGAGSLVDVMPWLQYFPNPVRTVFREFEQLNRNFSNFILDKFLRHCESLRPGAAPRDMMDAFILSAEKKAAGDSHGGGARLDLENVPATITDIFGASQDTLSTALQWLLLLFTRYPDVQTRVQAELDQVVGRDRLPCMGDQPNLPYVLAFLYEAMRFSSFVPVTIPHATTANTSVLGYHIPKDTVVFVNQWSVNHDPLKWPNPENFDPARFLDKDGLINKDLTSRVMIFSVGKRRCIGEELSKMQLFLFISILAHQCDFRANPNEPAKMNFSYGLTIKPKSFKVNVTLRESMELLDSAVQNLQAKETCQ

| Compound | Activity [1] [%] | Activity [2] [%] | Activity [3] [%] | remaining at 1 h [4] [%] | Activity [5] [%] | Activity [6] | Drug metabolism [7] | Drug metabolism [8] | Activity [9] | Activity [10] | Activity [11] | Activity [12] [%] | Activity [13] | Activity [14] [%] | Drug metabolism [15] |
| --- | --- | --- | --- | --- | --- | --- | --- | --- | --- | --- | --- | --- | --- | --- | --- |
| COc1cc(OS(=O)(=O)c2ccc(N3CCNC3=O)cc2)cc(OC)c1OC | 10.7 | 74.4 | 9.6 | – | – | – | – | – | – | – | – | – | – | – | – |
| CCCCN1CCN(c2ccc(S(=O)(=O)Oc3cc(OC)c(OC)c(OC)c3)cc2)C1=O | – | – | – | 25 | 13.2 | Active | Metabolite_Detected | Metabolite_Notdetected | inactive | Active | Active | 4.3 | inactive | 15.6 | Metabolite_Notdetected |
